The source of these data is the EternaBench riboswitch data.

This data set concerns MS2 coat protein. Description: apparent Kd, MS2 coat protein; higher = weaker binding; RNA-MaP array; FMN 200 µM where present. In a few lines:
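On Illumina sequencing-chip clusters, designs were transcribed by stalled E. coli RNA polymerase and titrated with SNAP-549-labelled MS2 coat protein (0.7 or 1.5 nM, doubling to 3 µM), without and then with constant ligand, in 100 mM Tris-HCl pH 7.5, 80 mM KCl, 4 mM MgCl2, BSA, DTT, yeast tRNA and Tween-20. Apparent Kd is the median of filtered per-cluster curve fits to green signal normalised to red-channel RNA signal and control-cluster median Fmax.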

The mark [1] stands for this setting: designed as: OFF switch for flavin mononucleotide, no ligand.
The mark [2] stands for this setting: ligand present: flavin mononucleotide, designed as: OFF switch for flavin mononucleotide.
Setting [3] is: designed as: ON switch for flavin mononucleotide, no ligand.
Where [4] appears, read: ligand present: flavin mononucleotide, designed as: ON switch for flavin mononucleotide.

On to “GCUGCAAAGUAAGGAUAUGCCUAGGAAACCUAGGCAGAAGGUACAUGAGGAUCACCCAUGUUAACUCAAAGAGAAUAAAGCAGC”, for which the apparent Kd (usually a dissociation constant that holds for the conditions of the assay) worked out at 16.8 nM under setting [1] and 28.6 nM under setting [2].

In the case of “GCUUUAUAGAUCCAUUUUAACAACAUGAGGAUCACCCAUGUGCAGGAUAUCGUUUGUUUUAUAUUCGAGAAGGGCAAAUUCAGC”, the “apparent Kd” value by setting is: under setting [1], 32.5 nM; under setting [2], 77.6 nM.

As for “UUGGUAUUUGUAGGAUAUCUGUCGCCACCGUGUGGAGAAGGACGAACAUGAGGAUCACCCAUGUAUCAUGGUGUGGGCUUUGUU”, the “apparent Kd” value runs as follows: under setting [1], 757 nM; under setting [2], 710 nM.

Take “GUCGGAAACGACAAUGAUAGGACUGAGGAUAUACGUAAUAUUAUCCAUACAUGAGGAUCACCCAUGUAGAAGGCAGUCCUAUCU”: the “apparent Kd” value was 5.85 nM under setting [1] and 6.02 nM under setting [2].

As to “AAUUGGAUCCAGAAGGCAUGGACGACCCGUCACAUUAACAUGAGGAUCACCCAUGUGAAAACACAUGAGGAUAUGGAUCCUAAA”, the “apparent Kd” value by setting is: under setting [3], 28.7 nM; under setting [4], 7.44 nM.

As to “GCGUAUUACGCAGGAUAUCCUUAUAUACAUGAGGAUCACCCAUGUUUUUUCGGAGAAGGGCGUAUGGGAUUUAAGAAUCAACAA”, the “apparent Kd” value was determined as 11.2 nM under setting [3] and 4.31 nM under setting [4].

“UUUUAACAUGAGGAUCACCCAUGUGAGGAUAUCGAAAUUUAUAUUUAUAUUUAUAAUUCGAGAAGGCACAUUUU”: the “apparent Kd” value under setting [1] was 179 nM and the “apparent Kd” value under setting [2] was 141 nM.

In the case of “GUCAGCUCGUGAGGAUAUACAACACUGCUUCGGCAGUGUAUUAAAAUAACAUGAGGAUCACCCAUGUAGAAGGCACGAGCUGAU”, the “apparent Kd” value under setting [1] amounted to 5.14 nM and the “apparent Kd” value under setting [2] was determined as 6.62 nM.

On to “GAUCGCCGUGUCAGGAUAUCUUGUGUACCCACGUUAGAGAAGGGACAUGAGGAUCACCCAUGUACCCUGGUUUU”, for which the “apparent Kd” value amounted to 17.6 nM under setting [1] and 19.2 nM under setting [2].

“UAAAAGCGAGGAUAUACAUGAGGAUCACCCAUGUGAGGCGAAACGCCUCGGGCCAUCAGUAGAAGGUGCAAAAC”: the “apparent Kd” value runs as follows: under setting [1], 109 nM; under setting [2], 84.8 nM.

Turning to “AGAACAUGAGGAUCACCCAUGUGAAGGUCGGUGUAUAAGGGUGAGGAUAUGCUUAAAAUAAGGAAGCAGAAGGUGCUUGGUGCA”, the “apparent Kd” value by setting is: under setting [3], 155 nM; under setting [4], 145 nM.

Turning to “CUAUUCCGAGGAUAUACAUGAGGAUCACCCAUGUCGGGCCUCUGCGUUUAGCGCGAAAGUAGAAGGUGGGUUUC”, the “apparent Kd” value runs as follows: under setting [1], 34.5 nM; under setting [2], 33.6 nM.

For the sequence “AAUUCGUGUCGAGGAUAUAUUAUAUGACAACAAACACAUACAUGAGGAUCACCCAUGUCCCAUGUAUAGAAGGCGAUGUGUGUG”, the “apparent Kd” value was determined as 260 nM under setting [3] and 228 nM under setting [4].

As to “ACAUAAAUUCGAGGAUAUCGGUGAUAAAGAAGACGAGAAGGCGAUUUAAGAUAUAUGGUUAAAGACAUGAGGAUCACCCAUGUA”, the “apparent Kd” value under setting [3] turned out to be 32.1 nM and the “apparent Kd” value under setting [4] is 29.7 nM.

Take “AUUUAUAAGUAAGGAUAUCGGUUAUAUUUAAUUCGAGAAGGUACAUGAGGAUCACCCAUGUAAUAAAUAAAUAAAAUUUUUUUU”: the “apparent Kd” value reads like this: under setting [1], 36.4 nM; under setting [2], 28.7 nM.

For the sequence “GGUCGUCAAGUCAGGAUAUCGUAUAAUAGAUAUAACGAGAAGGGACAUGAGGAUCACCCAUGUCGUCUCAUCAG”, the “apparent Kd” value was 17.1 nM under setting [1] and 23.7 nM under setting [2].

“UCUCUUCUGUAGAAGGCCCAACUUGUGAAGAUAACGAUACUAUAGAAGUAGGGAGGAUAUACAUGAGGAUCACCCAUGUAGGAA”: the “apparent Kd” value was determined as 8.09 nM under setting [1] and 15.8 nM under setting [2].

“GUCAGCUCGUGAGGAUAUACAACACUGCUUCGGCAGUGUAUUAAGAUCACAUGAGGAUCACCCAUGUAGAAGGCACGAGCUCAU”: the “apparent Kd” value by setting is: under setting [1], 15.2 nM; under setting [2], 246 nM.

Regarding “CAUUAAUUCAUUAUAGUUAUUAUACAGGAUAUGUUACAUGAGGAUCACCCAUGUAUUCAUGGUAAACAGAAGGGUAAUUCUAGU”, the “apparent Kd” value runs as follows: under setting [1], 20.1 nM; under setting [2], 19.7 nM.

Regarding “AUCAUGUAAGGAUAUCUUACAUGUGACGAAAGUCACAGUUAAGAGAAGGUACAUGAGGAUCACCCAUGUAUAAC”, the “apparent Kd” value by setting is: under setting [1], 27.4 nM; under setting [2], 54.9 nM.

Take “GUUGCAAAUGAGAAGGCGAUCAUGAAACAUGAUCGAGGAUAUCAUGUUUACAUGAGGAUCACCCAUGUAUGGGUAUAUUGCAGC”: the “apparent Kd” value by setting is: under setting [3], 402 nM; under setting [4], 22.2 nM.

Take “GCGUCAGAAUUAAUUGUGACAGGCAGAAGGCUAUAUCUUAUGUUAGACAUGAGGAUCACCCAUGUAGAGGAUAUGCAGUUACAC”: the “apparent Kd” value runs as follows: under setting [1], 7.77 nM; under setting [2], 17 nM.

With “AACUCGUCAGGAUAUGCGCACAGAUAAUACGCUUCACAAUUGCAGAAGGGACAUGAGGAUCACCCAUGUAAAUA”, the “apparent Kd” value by setting is: under setting [1], 36.3 nM; under setting [2], 26.8 nM.

As to “AACCGCGAUCGGCCUGGCACGUCGAGAAGGGUACGUGACCUGCUUUACAUGAGGAUCACCCAUGUACAGGAUAUCGAAUAGCCG”, the “apparent Kd” value was found to be 6.2 nM under setting [1] and 6.68 nM under setting [2].

Regarding “AUGCUUCACACAGGAUAUACAUGAGGAUCACCCAUGUGUCCUCCGUAGCUGACACCAGCUACGCUGUAGAAGGGUGUGAAGCAU”, the “apparent Kd” value is, setting by setting: under setting [1], 261 nM; under setting [2], 201 nM.

Take “UUAUUAAGUGUGAGGAUAUGCUGGUCCUUGGAUCAGCAGAAGGCACAUGAGGAUCACCCAUGUAAUAUAUUUAU”: the “apparent Kd” value reads like this: under setting [1], 103 nM; under setting [2], 389 nM.

Regarding “AGUCAUACAGGAUAUACAUGAGGAUCACCCAUGUAAAUCCUAAAAAGAAAAUCCUCAUGUAGAAGGGUAUGACA”, the “apparent Kd” value by setting is: under setting [1], 13.6 nM; under setting [2], 9.24 nM.

Regarding “AGACAUGUCCGAGGAUAUCUGGAAACAUUUUCAAGAGAAGGCGGACAUGAGGAUCACCCAUGUCUCUCCUCAUCAAAUCCAAGU”, the “apparent Kd” value was 7.98 nM under setting [1] and 44.6 nM under setting [2].

For the sequence “AGUAUGCGAGGAUAUACAUGAGGAUCACCCAUGUGAGAGAUAAAAGUGAGAAAGACAAGUAGAAGGCGCGUACA”, the “apparent Kd” value under setting [1] was determined as 61.9 nM and the “apparent Kd” value under setting [2] was found to be 451 nM.

Consider “GUGCGUGGCUAGGAUAUUGUGGAGUUUAGUCAGCGAGAAGGAGCCACAUGAGGAUCACCCAUGUGGUGUAGCUC”, for which the “apparent Kd” value runs as follows: under setting [1], 17.2 nM; under setting [2], 94.5 nM.

Turning to “CGUAAGAUGCAGAAGGUGUUAGCUAGAGCUACGACAUGAGGAUCACCCAUGUACUAGAAACAGUACAAGGAUAUGCAUCUUACU”, the “apparent Kd” value came out at 18.4 nM under setting [3] and 6.25 nM under setting [4].

Turning to “UUUUUUGUAGUGAGGAUAUCGUUGAGGAUGUGGAUCGAGAAGGCACAUGAGGAUCACCCAUGUUAGAUGUGGUU”, the “apparent Kd” value came to 262 nM under setting [1] and 295 nM under setting [2].

On to “GGACGGUUAGUGAGGAUAUGCUCUACCUCGGUAGAGCAGAAGGCACAUGAGGAUCACCCAUGUGAAAACUGUUC”, for which the “apparent Kd” value runs as follows: under setting [1], 16.6 nM; under setting [2], 21.2 nM.

In the case of “AGAUAGUGCAGAGGAUAUCUUAAUAGAAAGAAUAGAGAAGGCUGACAUGAGGAUCACCCAUGUGAUGUCUUGAGACUACAUGGU”, the “apparent Kd” value is, setting by setting: under setting [1], 48.4 nM; under setting [2], 336 nM.

With “CUGAUGUCAGGAUAUCGGUGGCUCACUUGUGUGUGCCAGACCGAGAAGGGACAUGAGGAUCACCCAUGUCUUUA”, the “apparent Kd” value came to 20.2 nM under setting [1] and 46.2 nM under setting [2].

As for “AAAAACGUAGGAUAUACAUGAAAAAAAAAAAAAAAAAAAAGACAUGAGGAUCACCCAUGUAGAAGGGCGAAAAA”, the “apparent Kd” value under setting [1] was 115 nM and the “apparent Kd” value under setting [2] was 104 nM.

As to “CGCUUCUUAGUCAGGAUAUUGUCUGCACAGGGUAGUAAGAAGGGACAUGAGGAUCACCCAUGUAUAACGGUACC”, the “apparent Kd” value came to 51.8 nM under setting [1] and 49.1 nM under setting [2].

As for “AAAAGACAUGAGGAUCACCCAUGUGAAAACGUAGGAGGAUAUGUCGUGAAAAAAGACUUGACAGAAGGCCUGUGUC”, the “apparent Kd” value runs as follows: under setting [3], 97.7 nM; under setting [4], 30.8 nM.

As for “CUUUUGUGAGGAUAUUCGUAGUAGAUAAAUAAAACUAUUACGGAGAAGGCACAUGAGGAUCACCCAUGUUCCUU”, the “apparent Kd” value reads like this: under setting [1], 16.7 nM; under setting [2], 54.5 nM.

As to “AAGCAUUGGCUUCUCAUCUACAUGAGGAUCACCCAUGUCGGGAGAAGGAGGCGUUGACAACUAGCCUAGGAUAUCCUAACGUGC”, the “apparent Kd” value worked out at 6.74 nM under setting [1] and 7.26 nM under setting [2].

Turning to “CCGGGACAUGAGGAUCACCCAUGUUUCGUUUGUAGUAAAGCACAGGAUAUGAUGAAACAGGUUUCUCAGAAGGGUGUUCCGAAA”, the “apparent Kd” value turned out to be 91 nM under setting [3] and 75.4 nM under setting [4].

Take “GUGUACCGAGGAUAUGCUGGAAUCUAGCGAAGCUAGGUUCCACAUGAGGAUCACCCAUGUAGAAGGUGGUACAC”: the “apparent Kd” value is, setting by setting: under setting [1], 79.9 nM; under setting [2], 25.7 nM.

With “GGUACCAUCACAGGAUAUGCUUUCCUUUGGAAAGCAGAAGGGUGUAACAUGAGGAUCACCCAUGUGGUGCCAGGGCGUGAGCCC”, the “apparent Kd” value reads like this: under setting [3], 184 nM; under setting [4], 13 nM.

As to “UAUAAGAACGAAGGAUAUGGUUACAUGAGGAUCACCCAUGUAUGUAUAUUGAUCUAGUAUUAUAACCAGAAGGUCGAGAGUAUA”, the “apparent Kd” value reads like this: under setting [1], 16.1 nM; under setting [2], 27.1 nM.

For the sequence “UAUCGGAGCAGAGGAUAUUACAUGAGGAUCACCCAUGUAUGAACCAAUAGCUGGAAACAGCAAUGUAAGAAGGCUGCUCCGACA”, the “apparent Kd” value under setting [1] is 11.9 nM and the “apparent Kd” value under setting [2] came out at 163 nM.

Turning to “GUAGCUAUCGGAGGAUAUUCAUACCGGAAACGGACAUGAGGAUCACCCAUGUGGCGAAAGCCGUGGGAGAAGGCCGAUAGCUAC”, the “apparent Kd” value under setting [3] worked out at 875 nM and the “apparent Kd” value under setting [4] was 43 nM.

For “UACAUGAGGAUCACCCAUGUUUUGUCGUGUAUGGUAUUUAUCUAGGAUAUCAUUCUAUUUAGUUAUGAGAAGGAGAAUAUUAAU”, the “apparent Kd” value was determined as 28.1 nM under setting [1] and 27.4 nM under setting [2].

Regarding “GUCAGCUCGUGAGGAUAUACAACACUGCUUCGGCAGAGUAUUAAGAUCACAUGAGGAUCACCCAUGUAGAAGGCACGAGCUGAU”, the “apparent Kd” value runs as follows: under setting [1], 10.3 nM; under setting [2], 117 nM.
